21 compounds from ChEMBL document CHEMBL4184218, “Design, synthesis and biological evaluation of new carbazole derivatives as anti-cancer and anti-migratory agents” (Bioorg Med Chem, 2018) can be followed below.

One data set has as its system MCF7. The experiment in a line: Growth inhibition of human MCF7 cells after 24 hrs by SRB assay. As to conditions: MCF7, 24 h. In kind it is functional. Put shortly: (§1)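 Sulforhodamine B growth assay in MCF-7 or MDA-MB-231 breast cancer cells after 24 h of compound treatment. GI50 is the concentration giving 50% inhibition of proliferation, with an upper test limit of 50 µM. Values are the mean of triplicate experiments.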
On the technique in general: In SRB staining, fixed cells bind dye roughly in proportion to their protein.

The test system of data set [1] is MDA-MB-231. In words: Growth inhibition of human MDA-MB-231 cells after 24 hrs by SRB assay. The conditions noted are these: MDA-MB-231, 24 h. In kind it is functional. The method, boiled down:
as §1

In data set [2] the test system is MDA-MB-231. In words: Anti-migratory activity against human MDA-MB-231 cells assessed as reduction in cell migration at 5 uM after 24 hrs by scratch wound-healing assay relative to control. On the set-up: scale not given: the % may be the effect or the level left. In kind it is functional.
Data set [3] in a line: Growth inhibition of human MCF10A cells at 10 uM after 24 hrs by MTT assay relative to control. In kind it is cell-based, MCF-10A. The conditions noted are these: read-out: GI. On the technique in general: Tetrazolium assays rely on reduction of a dye to a coloured formazan, in cell work by metabolically active cells.
For data set [4], the target named is Ras-related C3 botulinum toxin substrate 1 (Homo sapiens, UniProt P63000, G15A). The experiment in a line: Inhibition of Vav2 binding to Rac1 G15A mutant in human MDA-MB-231 cells after 1 hr by pull down assay. Format: cell-based.
Data set [5] deals with Ras-related C3 botulinum toxin substrate 1 (Homo sapiens) (UniProt P63000). The experiment in a line: Inhibition of Rac1 in human MDA-MB-435 cells assessed as reduction in phosphorylation at Thr423 residue at 2 uM after 24 hrs by Western blot analysis. In kind it is cell-based. On the technique in general: Immunoblotting shows a protein as a band on a membrane.
Data set [6] deals with MDA-MB-231. The experiment in a line: Anti-migratory activity against human MDA-MB-231 cells assessed as cell migration at 10 uM after 12 hrs by scratch wound-healing assay. In kind it is functional, cell-based. The method, boiled down: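 Scratch wound-healing assay in MDA-MB-231 cells with test compounds at 10 µM against vehicle (0.02% DMSO). Wounds were photographed at 0, 12 and 24 h. Migration was taken as the distance travelled from the scratch edge toward its centre, relative to control. Values are the average of three independent experiments.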

Data set [7] relates to MCF-10A. The experiment in a line: Growth inhibition of human MCF10A cells up to 36 uM after 24 hrs by CellTiter 96 aqueous one solution cell proliferation assay. Format: cell-based.
Data set [8] has as its system MCF-10A. The experiment in a line: Cytotoxicity against human MCF10A cells assessed as reduction in cell viability at 30 to 50 uM after 24 hrs by CellTiter 96 aqueous one solution cell proliferation assay. In kind it is cell-based.
In data set [9] the target is Ras-related C3 botulinum toxin substrate 1 (Homo sapiens) (UniProt P63000). The experiment in a line: Inhibition of Rac1 in human MDA-MB-435 cells assessed as reduction in Rac-GTP level atv 250 nM after 24 hrs by ELISA-based pull down assay. In kind it is cell-based.
The target is the same in data set [10]. The experiment in a line: Inhibition of Rac1 in human MDA-MB-231 cells assessed as reduction in Rac-GTP level at 250 nM after 24 hrs by ELISA-based pull down assay. Format: cell-based.

The structures appear in SMILES notation. Activity calls are given as the source filed them. No cut-off for these calls is given here. Bounds are passed on as bounds.

In general, GI50 refers to the concentration giving 50% growth inhibition. Regarding `CCn1c2ccccc2c2cc(Nc3ncccc3C(=O)NCCCN3CCOCC3)ccc21`, the GI50 with MCF7 is 28 µM; in the data set with MDA-MB-231 [1], above 50 µM.

In the case of `CCn1c2ccccc2c2cc(NC(=O)c3cccnc3N3CCN(C(C)=O)CC3)ccc21`, the 50% growth inhibitory concentration (GI50) with MCF7 and in the data set on MDA-MB-231 [1] was above 50 µM throughout.

For the compound `CCn1c2ccccc2c2cc(NC(=O)c3nccnc3C(=O)NCCCN3CCOCC3)ccc21`, the GI50 in the data set with MCF7 and with MDA-MB-231 [1] was above 50 µM in each case.

As for `CCn1c2ccccc2c2cc(Nc3ncccc3C(=O)NCCN3CCN(C(=O)OC(C)(C)C)CC3)ccc21`, the GI50 in the data set on MCF7 and in the data set with MDA-MB-231 [1] was above 50 µM each time.

For the compound `CCn1c2ccccc2c2cc(NC(=O)c3nccnc3C(=O)NCCOC)ccc21`, the 50% growth inhibitory concentration (GI50) in the data set on MCF7 and in the data set with MDA-MB-231 [1] was above 50 µM throughout.

`CCn1c2ccccc2c2cc(Nc3ncccc3C(=O)NCCCn3ccnc3)ccc21`: the concentration for 50% growth inhibition (GI50) in the data set with MCF7 was 27 µM; in the data set with MDA-MB-231 [1], above 50 µM.

In the case of `CCn1c2ccccc2c2cc(NC(=O)c3nccnc3C(=O)NCCCn3ccnc3)ccc21`, the GI50 with MCF7 and in the data set on MDA-MB-231 [1] was above 50 µM in each case.

As for `CCn1c2ccccc2c2cc(NC(=O)c3ccccc3C(=O)NCCOC)ccc21`, the GI50 in the data set on MCF7 and with MDA-MB-231 [1] was above 50 µM in each case.

Broadly, the IC50 is the midpoint of a concentration-inhibition curve. `CCn1c2ccccc2c2cc(Nc3ccnc(NCCCN4CCOCC4)n3)ccc21`: the GI50 stood at 14 µM in the data set with MCF7 and 15 µM in the data set on MDA-MB-231 [1]. Besides, in the data set on MDA-MB-231 [2], the Activity was 17%. Also, the inhibition at 24 h, 10 µM in data set [3] is 50%. For the same compound, the 50% inhibitory concentration (IC50) in [4] came out at 1.1 µM. For the same compound, the inhibition in [5] is 60%.

As for `CCn1c2ccccc2c2cc(C(=O)Nc3cccnc3NCCCN3CCOCC3)ccc21`, the GI50 in the data set on MCF7 was determined as 32 µM; with MDA-MB-231 [1], 39 µM.

For `CCN(CC)CCCC(C)NC(=O)c1cccnc1Nc1ccc2c(c1)c1ccccc1n2CC` (configuration not stated), the GI50 with MCF7 was 13 µM; in the data set on MDA-MB-231 [1], 18 µM.

Consider `CCn1c2ccccc2c2cc(NC(=O)c3cccnc3NCCCN3CCOCC3)ccc21`, for which the GI50 was above 50 µM in the data set with MCF7 and 19 µM in the data set on MDA-MB-231 [1].

`CCn1c2ccccc2c2cc(Nc3ncccc3C(=O)Nc3cc(OC)c(OC)c(OC)c3)ccc21`: the concentration for 50% growth inhibition (GI50) in the data set with MCF7 and in the data set on MDA-MB-231 [1] was above 50 µM each time.

As for `CCn1c2ccccc2c2cc(Nc3ncccc3NC(=O)c3cccnc3)ccc21`, the figures for the concentration for 50% growth inhibition (GI50) in the data set with MCF7 and in the data set with MDA-MB-231 [1] were 41 µM and 31 µM, respectively.

With `CCn1c2ccccc2c2cc(Nc3ncccc3NC(=O)CCN3CCCCC3)ccc21`, the concentration for 50% growth inhibition (GI50) was found to be 15 µM with MCF7 and 23 µM in the data set with MDA-MB-231 [1].

Take `CCn1c2ccccc2c2cc(NC(=O)c3cccnc3N3CCN(c4ccccc4)CC3)ccc21`: the GI50 in the data set on MCF7 and with MDA-MB-231 [1] was above 50 µM each time.

On to `CCn1c2ccccc2c2cc(NC(=O)c3cccnc3N3CCOCC3)ccc21`, for which the GI50 in the data set with MCF7 and in the data set on MDA-MB-231 [1] was above 50 µM in each case. Further, the result with MDA-MB-231 [6] was Active.

`CCn1c2ccccc2c2cc(NC(=O)c3ccccc3C(=O)NCCO)ccc21`: the GI50 in the data set on MCF7 and in the data set with MDA-MB-231 [1] was above 50 µM in each case.

In the case of `CCn1c2ccccc2c2cc(NC(=O)c3nccnc3C(=O)NCCN3CCOCC3)ccc21`, the 50% growth inhibitory concentration (GI50) in the data set on MCF7 and in the data set on MDA-MB-231 [1] was above 50 µM each time.

In the case of `CCn1c2ccccc2c2cc(C(=O)Nc3cccnc3N3CCOCC3)ccc21`, the GI50 with MCF7 and in the data set on MDA-MB-231 [1] was above 50 µM each time. The result in the data set with MDA-MB-231 [6] was Active. Moreover, the “growth inhibition (GI)” value in the data set with MCF-10A [7] is given as “Non-Toxic”. For the same compound, the Activity entry with MCF-10A [8] is given as “Non-Toxic”. Moreover, the inhibition in data set [9] and in data set [10] was 55% each time.

With `CCN(CC)CCNC(=O)c1cccnc1Nc1ccc2c(c1)c1ccccc1n2CC`, the concentration for 50% growth inhibition (GI50) in the data set on MCF7 turned out to be 14 µM; with MDA-MB-231 [1], 18 µM.
